Source: PubChem (several laboratories)
SKKanGAS inh – inhibitors of SKKanGAS S. pyogenes growth in kanamycin (SK-promoter or general growth effect) | BacTiter-Glo, 6 h | inhibition, % at 7.5 µM | 300,000 tested, 1.3% active | AID 1662;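 active means mean replicate score, as percent of positive control median, at least 50; inconclusive means mean below 50 but one replicate at or above 50; inactive means mean and every replicate below 50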;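 further: strain carries kanamycin resistance gene driven by streptokinase promoter and grows in 40 µg/ml kanamycin; loss of luminescence reflects streptokinase promoter inhibition or plain growth inhibition; 0% = median of DMSO wells and 100% = positive control at its reference dose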
Calb FLC – affects C. albicans growth with fluconazole; growth inhibition, % (no concentration beside the values); C. albicans CaCi-2 (fluconazole-resistant clinical isolate) + fluconazole, Alamar Blue growth, 48 h; 300,000 tested, 0.57% active;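 active means growth inhibition above about 58% in most replicates, limit read from the data, passing the limit was not always enough; inconclusive means exactly half the replicates above a set limit; inactive means most replicates below a set limit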;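 further: all wells also contain fluconazole at 8 µg/ml as a sub-toxic cotreatment; 0% = median of DMSO wells and 100% = median of geldanamycin control wells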
Beta apoptosis – beta cell apoptosis inhibition; 300,000 tested, 0.8% active; INS-1E cytokine-induced death, ATP luminescence, 48 h; percent of positive-control rescue, neutral wells zero; AID 435005; protection from apoptosis, % (no concentration beside the values);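 active means Every replicate reaches about 75%, or at least half do and their mean reaches it too, limit read from the data; inconclusive means At least half of replicates reach the limit but their mean does not; inactive means Under half of replicates reach the limit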;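 further: 0% = cytokine-treated negative control wells and 100% = positive control rescue; higher means more ATP so stronger rescue from cytokine killing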
T cruzi repl – blocks replication of Trypanosoma cruzi; T. cruzi beta-gal in NIH3T3, luminescence, 90 h; inhibition, % (test concentration not listed); 300,000 tested, 1.4% active; AID 1885;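 active means mean inhibition across valid replicates above about 55%, limit read from the data; inconclusive means mean below that limit but half or more replicates reach it; inactive means mean below it, under half of replicates reach it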;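 further: signal also drops with host cell toxicity which is not excluded here; 0% = plate median of DMSO wells and 100% = zero luminescence signal; higher percent means less beta-gal luminescence so fewer parasites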
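System – NIH/3T3 host cells with β-galactosidase reporter T. cruzi · Doses – single 50 nL compound addition per well in DMSO · Reagent – 5000 T. cruzi trypomastigotes/well · Medium – Low-serum DMEM with 2% FBS · Timing – ≥90 h infection period, 3 h prior cell attachment · Evaluation – parasite load inhibition, % · Technique – GalScreen luminescence, 60 min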
CSC inhib – blocks cancer stem cells; cancer stem cell-like cells viability, luminescence; inhibition, % at 7.5 µM; 300,000 tested, 1.1% active; AID 2717; in the data active means inhibition above about 75%; inconclusive means no clear call, values can overlap the other calls; tested in HMLE shEcad cells
Mdm2-MdmX inh – inhibitors of human Mdm2/MdmX interaction; O15151+Q00987; SaOS-2 split-luciferase Mdm2/MdmX complementation, luminescence; inhibition, % at 8 µM; 330,000 tested, 3% active;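 active means inhibition of at least 50% at 8 µM in the primary screen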
Target sequence (O15151 whole entry, looked up): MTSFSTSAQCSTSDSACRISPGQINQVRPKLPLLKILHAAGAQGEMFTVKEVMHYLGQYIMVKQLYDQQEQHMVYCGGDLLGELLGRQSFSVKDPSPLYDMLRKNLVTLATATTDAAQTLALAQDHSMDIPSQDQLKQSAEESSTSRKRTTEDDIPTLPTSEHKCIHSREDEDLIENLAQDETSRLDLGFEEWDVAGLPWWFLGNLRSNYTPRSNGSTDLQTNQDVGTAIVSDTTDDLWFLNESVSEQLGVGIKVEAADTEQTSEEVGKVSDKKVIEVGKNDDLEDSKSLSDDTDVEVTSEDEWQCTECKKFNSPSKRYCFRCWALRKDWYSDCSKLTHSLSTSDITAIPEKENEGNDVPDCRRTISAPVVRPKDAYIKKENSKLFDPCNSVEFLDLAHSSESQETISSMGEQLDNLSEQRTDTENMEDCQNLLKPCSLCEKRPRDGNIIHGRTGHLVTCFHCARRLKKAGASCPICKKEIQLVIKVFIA
Target sequence (Q00987 whole entry, looked up): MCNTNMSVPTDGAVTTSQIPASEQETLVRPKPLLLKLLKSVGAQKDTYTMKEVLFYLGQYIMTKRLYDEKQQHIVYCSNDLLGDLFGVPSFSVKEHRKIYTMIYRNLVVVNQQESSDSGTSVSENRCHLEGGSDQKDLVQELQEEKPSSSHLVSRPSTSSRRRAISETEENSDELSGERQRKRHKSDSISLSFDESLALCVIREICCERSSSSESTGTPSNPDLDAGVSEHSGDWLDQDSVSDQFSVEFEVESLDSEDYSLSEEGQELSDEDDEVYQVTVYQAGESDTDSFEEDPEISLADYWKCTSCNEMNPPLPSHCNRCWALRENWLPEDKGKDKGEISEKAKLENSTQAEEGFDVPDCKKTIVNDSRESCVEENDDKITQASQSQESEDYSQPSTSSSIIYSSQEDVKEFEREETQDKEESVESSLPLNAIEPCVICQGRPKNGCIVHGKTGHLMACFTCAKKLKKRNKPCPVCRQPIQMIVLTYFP
Mdm2-MdmX conf – human Mdm2/MdmX binding inhibition, confirmed | shares compounds with Mdm2-MdmX inh | luminescent assay | inhibition, % at 8 µM | 10,000 tested, 55% active; in the data active means inhibition above about 40%
FLuc counter – inhibits full-length luciferase, flagging false Mdm2/MdmX hits; shares compounds with Mdm2-MdmX inh; SaOS-2 full-length luciferase counterscreen, luminescence; inhibition, % at 8 µM; 6,200 tested, 77% active; AID 504607;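 active means mean inhibition at 8 µM reaching about 37%, which flags the compound as non-specific, limit read from the data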;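 further: p53-null SaOS-2 cells with luciferase driven by a doxycycline-inducible promoter; compound on cells about two nights before reading with doxycycline added after day one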
An asterisk follows results filed as active; u = inconclusive; x = no result shown. Only some compounds are listed: those with a hit (about 5.7% of all), similar ones and a draw of the others.

SMILES	SKKanGAS inh	Calb FLC	Beta apoptosis	T cruzi repl	CSC inhib	Mdm2-MdmX inh	Mdm2-MdmX conf	FLuc counter
CC(=O)c1ccc(NC(=O)CN2CCCC2)cc1	11	1	-4	3	-7	-28	x	x
O=C(c1cccc(Cl)c1)N1CCN(c2ccccn2)CC1	0	2	1	-1	2	2	x	x
O=c1cc(CN2CCN(C/C=C/c3ccccc3)CC2)c2cc(O)c(-c3ccccc3)cc2o1	-3	1	20	39	13	50*	42*	65*
Cc1ccc(NC(=O)CCS(=O)(=O)c2cccc3nonc23)c(Br)c1	-1	3	-1	13	-2	13	x	x
O=C(CC(Nc1ccc(Cl)cc1Cl)C(=O)O)c1ccccc1 (configuration not stated)	-5	-14	-1	-1	-11	71*	80*	63*
CCOC(=O)CNC(=O)c1sc(NC(=O)/C=C/c2ccccc2)nc1C	-6	6	-4	-9	13	69*	12	x
Cc1cccc(C(C#N)c2nc3ccccc3nc2C(F)(F)F)c1 (configuration not stated)	3	-10	5	-6	-6	4	x	x
CCCCCCCN1N=C(C)C(C(=O)c2ccccc2)C1=O (configuration not stated)	u	-14	5	1	10	1	x	x
COC(=O)NC(=C(Cl)Cl)S(=O)(=O)c1ccccc1	x	x	x	x	21	55*	15	x
CCn1c(SCC(=O)N2CCN(c3ccccc3)CC2)nc2c([nH]c3ccccc32)c1=O	-2	-11	19	-8	14	58*	28	86*
Cc1nc2ccccc2c(=O)n1NC(=O)c1cccc(Cl)c1	5	-3	-1	-10	-18	-7	x	x
CCN1C(=O)CC(c2ccccc2)N(C2CCCC2)c2nc(Nc3ccc(C(=O)NC4CCN(C)CC4)cc3OC)ncc21 (configuration not stated)	x	x	19	x	x	98*	46*	78*
Cc1nnc(NC(=O)c2cc(S(=O)(=O)N3CCCCC3)ccc2Cl)s1	8	-2	x	-17	-2	-14	x	x
Cc1ccccc1S(=O)(=O)Cc1ccc(C(=O)NC2CCCCC2)o1	-1	5	8	13	-11	3	x	x
Cc1occc1C(=O)Nc1nnc(C(F)(F)F)s1	0	57	22	-11	2	-11	x	x
COc1ccc(OCC(=O)NNC(=O)Cn2c(=O)cnc3ccccc32)cc1	x	x	x	x	x	-3	x	x
N#Cc1ccc(C(=O)Nc2cc(S(=O)(=O)Nc3ccc(Cl)cc3)ccc2N2CCCCC2)cc1	10	-15	12	30	35	-3	x	x
Nc1ccc2c(c1)C(=O)C(=O)c1ccccc1-2	86*	-3	107*	38	-5	98*	99*	1
CC(C)c1ccc(NC(=O)Cn2nnc(C(=O)NCc3ccco3)c2N)cc1	5	-2	0	-4	-12	4	x	x
Cc1ccc(C(=O)CSc2nnc(-c3ccc4[nH]c(C)c(C)c4c3)o2)cc1C	-10	-7	4	44	5	51*	9	x
COc1ccc(/C=C2\CN(Cc3ccccc3)C/C(=C\c3ccc(OC)cc3OC)C2=O)c(OC)c1	-2	-3	9	81*	13	67*	60*	63*
COc1ccc(C(=O)O)cc1S(=O)(=O)Nc1ccc2cn[nH]c2c1	x	x	3	x	-13	13	x	x
Cc1ccc(-c2csc3ncnc(N4CCN(S(=O)(=O)c5cccs5)CC4)c23)cc1	x	x	19	x	x	51*	18	x
O=C(N/N=C\c1c(O)ccc2ccccc12)c1cncc(Br)c1	106*	82*	88*	65*	98*	83*	76*	27
CCOc1ccc(-n2c(SCC(=O)Nc3ccc(Br)cc3)nc3n[nH]c(C)c3c2=N)cc1	-16	-5	17	27	x	53*	41*	67*
SMILES	SKKanGAS inh	Calb FLC	Beta apoptosis	T cruzi repl	CSC inhib	Mdm2-MdmX inh	Mdm2-MdmX conf	FLuc counter
COC(=O)c1cc(C)nc2c1C(=O)C(=O)C=C2N1CCOCC1	45	18	104*	67*	51	65*	26	x
O=[N+]([O-])c1cccnc1N1CCN(c2ccccc2F)CC1	10	-13	3	10	0	11	x	x
COc1ccc2c(c1)sc1nc(-c3ccccc3)cn12	19	-13	35	5	91*	84*	70*	114*
CN1CCN(S(=O)(=O)c2cccc3nsnc23)CC1	1	-1	1	-3	-12	22	x	x
CC1CC(C)(C)CC2(C1)NC(=O)N(CC(=O)N(C)Cc1nc3ccccc3c(=O)[nH]1)C2=O (configuration not stated)	x	x	-5	x	x	-35	x	x
COc1ccc(NC(=O)COc2cc(C)cc(C)c2)cc1S(=O)(=O)N1CCCCC1	5	6	-4	27	3	62*	75*	51*
Cc1ccc(C(=O)NCC(=O)OCC(=O)c2c(N)n(C)c(=O)n(C)c2=O)cc1C	x	x	-3	x	-21	1	x	x
CCC(C(=O)O/N=C(\N)c1ccc(Cl)cc1)c1ccccc1 (configuration not stated)	0	-3	-3	3	-12	64*	14	x
O=C(Nc1cccc2ccccc12)NC1Cc2ccccc2C1	13	-3	-9	0	2	79*	3	x
CC1=Nc2ccccc2/C1=C/c1sc(=O)n(CC(=O)N2CCCC2)c1O	-11	1	2	9	-3	4	x	x
COc1ccc2cc(C(=O)/C=C/c3cc(OC)c(OC)c(OC)c3)ccc2c1	11	6	-6	3	46	75*	54*	78*
COc1ccc(-c2c[n+]3c(n2-c2ccc(C)cc2)CCCCC3)cc1	10	-8	127*	60*	16	62*	40*	49*
O=C(O)c1ccc2cccnc2c1O	-10	10	3	2	5	4	x	x
O=C1CN(S(=O)(=O)c2cc(C(=O)O)ccc2Cl)c2ccccc2N1	1	5	0	0	11	-15	x	x
CC(C)(C)C(=O)/C(=C/c1ccncc1)n1cncn1	1	42	-36	47	53	100*	100*	51*
COc1ccc(NC(=O)Cn2nnc(C(=O)Nc3ccc(F)c(Cl)c3)c2N)cc1OC	19	-10	x	6	-5	66*	31	x
